# hERG protect – shields human hERG channel from block by proarrhythmic agents | CHO-hERG, FluxOR thallium flux, dofetilide IC70 present | activation (rescue from dofetilide block), less the hit threshold, % at 10 µM | actives 0.51% (n = 310,000);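 active = activation above the mean of controls blocked by dofetilide plus 5 SD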;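 also: thallium influx through hERG after potassium depolarization seen as dye fluorescence rise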
# KCNQ1 act – potentiates or activates the human KCNQ1 potassium channel; actives 0.35% (n = 310,000); CHO-K1 KCNQ1, thallium flux FluxOR fluorescence; active compounds read high; B-score at 10 µM; P51787;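 active = fluorescence ratio B-score, a plate-corrected score, at least three library SD, with initial intensity B-score within 5 SD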
#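 System: Stable KCNQ1 CHO-K1 line | Incubation: 90 min dye loading and 20 min compound exposure, both at room temperature | Measure: Ratio B score | Medium: Assay buffer for compound exposure, DMSO matched across wells | Compound dosing: Single-concentration screen | Probe or stimulus: K+/Tl+ depolarizing stimulus | Measured by: Kinetic FluxOR fluorescence, 10 s baseline plus 110 s post-stimulus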
# KCNK9 inh – human KCNK9 channel inhibition. Q9NPC2. HEK293 KCNK9, FluxOR thallium flux fluorescence; active compounds read low. B-score at 10 µM. actives 1.2% (n = 310,000);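 active = ratio B-score over 3 SD below the library mean, with starting fluorescence within 5 SD of its mean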;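 also: negative B-score means less thallium flux so channel inhibition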
# Target sequence (Q9NPC2 whole entry, looked up): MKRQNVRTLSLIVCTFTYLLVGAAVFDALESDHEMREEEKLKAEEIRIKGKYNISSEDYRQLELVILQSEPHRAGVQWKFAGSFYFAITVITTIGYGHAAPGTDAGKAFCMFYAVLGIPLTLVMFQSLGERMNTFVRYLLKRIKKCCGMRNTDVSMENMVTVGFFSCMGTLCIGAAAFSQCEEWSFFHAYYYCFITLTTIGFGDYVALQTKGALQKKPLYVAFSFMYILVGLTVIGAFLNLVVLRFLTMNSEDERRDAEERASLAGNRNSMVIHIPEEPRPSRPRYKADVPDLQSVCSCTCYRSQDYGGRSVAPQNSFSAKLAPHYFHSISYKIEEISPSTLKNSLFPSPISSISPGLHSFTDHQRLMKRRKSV
# Kir21 inh – Kir2.1 (mouse) channel inhibition; P35561; AID 1672; HEK293-Kir2.1, FluxOR thallium flux fluorescence; active compounds read low; B-score at 10 µM; actives 0.85% (n = 310,000);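 active = fluorescence ratio B-score at or below minus 3 SD of library scores, with starting-brightness B-score within 2 SD, cut at about -4.2 in these data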;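 also: channel flux triggered by added potassium and thallium sulfate stimulus; B-score of peak minus minimum fluorescence over baseline after thallium stimulus; more negative B-score means stronger Kir2.1 block with less thallium influx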
# KCNQ1 inh – human KCNQ1 channel inhibition; CHO-K1 KCNQ1, FluxOR thallium flux fluorescence; active compounds read high; B-score at 10 µM; actives 1.3% (n = 310,000); P51787;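 active = compounds whose thallium flux B-score, printed positive for inhibition, exceeds three library SD while starting fluorescence stays within three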;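 also: channel opened by potassium depolarization with thallium stimulus after 20 min compound exposure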
# KCNK3 block – human KCNK3 channel inhibition, primary screen; actives 0.84% (n = 340,000); CHO-KCNK3 thallium flux, FluxOR fluorescence; active compounds read low; O14649; AID 602410; B-score at 10 µM;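 active = B-score under library mean minus 4 SD, starting fluorescence ratio at most library mean plus 5 SD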;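 also: more negative B-score means stronger inhibition of thallium flux through KCNK3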
# KCNK9 block conf – human KCNK9 inhibitor confirmation; HEK293 KCNK9 cells, FluxOR thallium flux fluorescence; shares compounds with KCNK9 inh; inhibition, % at 10 µM; actives 43% (n = 4,900);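 active = thallium signal inhibited by more than 5 SD of the compound-free buffer control wells, on both duplicate plates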;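 also: 0% = assay buffer control wells without compound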
# Kir2-1 spec – selectivity of KCNK9 modulators against mouse Kir2.1 | AID 492993 | inhibition, % at 10 µM | Kir2.1 cells, FluxOR thallium flux fluorescence | actives 4% (n = 4,900) | shares compounds with KCNK9 inh;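 active = thallium signal drop more than 5 SD beyond the mean of the no-compound control wells, seen in both duplicate plates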;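 also: signal is fluorescence rise after thallium addition divided by baseline fluorescence; plate controls were assay buffer only for no effect and full block by chlorpromazine control for full effect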
# HEK293 Tl ctr – second counter-screen for KCNK9 modulators: effect in non-induced cells. shares compounds with KCNK9 inh. non-induced KCNK9-HEK293, FluxOR thallium flux. inhibition, % at 10 µM. actives 40% (n = 4,900). AID 492997;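 active = thallium signal drop beyond 5 SD of the untreated control mean, on both duplicate plates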;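 also: plate controls were buffer only IC0 wells for no effect and SID17386958 at its maximal inhibitory level for full effect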
# An asterisk follows results filed as active; i = inactive; nt = not tested or not shown. The list is not random: actives were taken first. Their share in the collection is about 3.8%.
SMILES,hERG protect,KCNQ1 act,KCNK9 inh,Kir21 inh,KCNQ1 inh,KCNK3 block,KCNK9 block conf,Kir2-1 spec,HEK293 Tl ctr
O=C(Nc1ccccc1Cl)c1cccc(COc2cc(Cl)ccc2Cl)c1,-4,i,-11*,-0.54,i,i,30%*,i,i
COc1ccccc1CNC(=S)NCCc1ccccc1,-4,i,i,-3.5,i,i,nt,nt,nt
Cc1cccc(-n2nc(C(=O)c3ccco3)cc(-c3nc4ccccc4[nH]3)c2=N)c1,-23,i,i,1.2,10*,i,i,i,i
COc1ccc(C2CC(c3ccccc3)=NN2C(=O)COC(=O)C2(C)CC2(Cl)Cl)cc1 (configuration not stated),-10,i,i,1.5,i,i,i,i,i
O=c1[nH]c(SCCOc2ccccc2F)nc2ccccc12,-19,i,i,0.34,i,i,nt,nt,nt
COCCC1CCCCN1C(=O)c1ccc2nc(Cc3ccccc3F)oc2c1 (configuration not stated),-12,i,i,-1.8,i,i,nt,nt,nt
N/C(=N\c1nc(CSc2ccc(Cl)cc2)cc(=O)[nH]1)Nc1cccc2ccccc12,-3,i,i,0.01,i,i,i,i,i
CC1CCC(C(C)C)C(OC(=O)Cn2nnc3c(cnn3-c3ccccc3)c2=O)C1 (configuration not stated),-20,i,i,-1.3,i,i,nt,nt,nt
NC(=S)Nc1ccc(Cl)c(Cl)c1,-10,i,i,1.9,i,i,nt,nt,nt
CN(C)c1ccc(C=c2c3cc([N+](=O)[O-])ccc3n3c2cc(-c2ccccc2)[n+]3C)cc1,nt,nt,nt,nt,nt,i,nt,nt,nt
O=C(NCCc1ccccn1)c1n[nH]c(=O)c2ccccc12,-5,i,i,-0.38,i,i,nt,nt,nt
CCOC(=O)[C@@H]1[C@H]2COc3ccc(Br)cc3[C@@H]2N2C(=O)N(c3cccc(F)c3)C(=O)[C@@]12C,-4,i,-10*,-0.16,i,i,64%*,i,26%*
Cc1ccc(NC(=O)N2CCCCCC2)cc1C,-9,i,i,-0.81,i,i,nt,nt,nt
COc1cccc(-n2cc(CN(C)Cc3nc(Cc4ccccc4)no3)cn2)c1,-9,i,i,0.66,i,i,i,i,i
C=CCn1c(C)c(C(C)=O)c(N2CCN(C(c3ccccc3)c3ccccc3)CC2)nc1=S,-24,i,-8.1*,3.6,i,i,37%*,i,i
Cc1ccc2c(c1)N(CCC(=O)NC1CCCCC1)C(=O)CO2,-9,i,i,-0.3,i,i,i,i,i
O=C(c1ccc(Cl)c(S(=O)(=O)N2CCCCCC2)c1)N1CCN(c2ccccn2)CC1,-13,i,i,0.9,i,i,i,i,i
CC(C)c1ccccc1-n1c(SCc2cc(=O)oc3ccc4ccccc4c23)nnc1-c1cccnc1,-17,i,-11*,-1.7,i,i,50%*,i,i
CN(C(=O)c1ccc(NC(=O)Cc2ccc(NC(=O)C3CCN(S(=O)(=O)c4cccc([N+](=O)[O-])c4)CC3)cc2)cc1)C1CCCC1,nt,nt,nt,nt,nt,i,nt,nt,nt
CCC(Sc1ccccn1)C(=O)Nc1cccc([N+](=O)[O-])c1 (configuration not stated),-13,i,-8.6*,-1.5,i,i,30%*,i,26%*
COc1ccc(-n2c(Cc3cccn3C)nnc2SCC(=O)Nc2cccc(Cl)c2)cc1,-3,i,i,1.8,i,i,i,i,i
O=C(N/N=C/c1cccnc1)c1cc(-c2ccc(Br)cc2)nc2ccccc12,-12,i,i,-2.2,i,i,nt,nt,nt
O=[N+]([O-])c1cccc2ccc(/C=C/c3ccc(F)cc3)nc12,-9,i,-13*,0.58,i,i,48%*,i,32%*
CCOC(=O)C1CCN(Cc2coc3c(Cl)cc(Cl)cc3c2=O)CC1,-10,i,i,-1.2,i,i,i,i,i
CCCC(=O)NC(Nc1cccc(C(F)(F)F)c1)C(Cl)(Cl)Cl (configuration not stated),-6,i,-8.8*,-1.8,8*,i,32%*,i,26%*
SMILES,hERG protect,KCNQ1 act,KCNK9 inh,Kir21 inh,KCNQ1 inh,KCNK3 block,KCNK9 block conf,Kir2-1 spec,HEK293 Tl ctr
COc1cccc(C(=O)NCC(c2ccco2)N2CCc3ccccc3C2)c1 (configuration not stated),-6,i,-10*,0.14,i,i,38%*,i,i
Cc1ccccc1OCCCc1c(C)n[nH]c1C,-7,i,i,-2.2,i,i,nt,nt,nt
COc1ccc2c(c1)c(CC(=O)OC(C)C(=O)N(C)C)c(C)n2C(=O)c1ccc(Cl)cc1 (configuration not stated),-12,i,i,0.57,i,i,i,i,i
CCN1C(=O)/C(=C\c2ccncc2)SC1=Nc1ccc(C)c(C)c1,-11,i,i,-0.17,i,i,i,i,i
O=C1OC(OC2CCCCC2)(c2ccccc2)c2ccccc21 (configuration not stated),-7,i,-18*,0.58,i,i,76%*,i,60%*
COC(=O)C(Cc1ccc(O)cc1)N1Cc2ccccc2C1=O (configuration not stated),-4,i,i,-0.5,i,i,nt,nt,nt
Cc1sc2nc(C3CC3)nc(SCC(=O)N3CCc4ccccc4C3)c2c1C,-16,i,i,-0.72,i,i,i,i,i
Cc1c(CCO)sc[n+]1CC(=O)OCCC12CC3CC(CC(C3)C1)C2,-3,i,i,-0.41,i,i,nt,nt,nt
COc1ccccc1OCC(=O)N1CCN(S(=O)(=O)c2ccc(Cl)cc2)CC1,nt,nt,nt,nt,nt,i,nt,nt,nt
CCCCc1ccc(-c2ccc(Br)cc2)nc1,-6,i,i,-1.6,i,i,i,i,i
Cc1ccc(NC(=O)c2cccc(OC(F)F)c2)c(OC(F)F)c1,-5,i,-8.7*,-1.9,i,i,54%*,i,35%*
Cc1ccc(NC(=O)c2oc3ccccc3c2NC(=O)C2CCCO2)cc1C (configuration not stated),-20,i,i,0.77,i,i,i,i,i
COc1ccc(-c2nc(CS(=O)(=O)CC(=O)NCCCN3CCN(C)CC3)c(C)o2)cc1,-10,i,i,-0.02,i,i,nt,nt,nt
